Experimental data collected from several papers.
Target: Activin receptor type-2A (ACVR2A, Homo sapiens, UniProt P27037)

SMILES	read-out	action	technique	concentration	endpoint	result
CC(C)(C)c1nc2c(s1)c1nc(N)ncc1c1ccc(NS(=O)(=O)c3c(F)cccc3F)c(F)c12	enzyme activity	inhibitor	radiometric	1 µM	remaining activity	74%
CCC(=O)N[C@H]1CC[C@@H](C(=O)N(C)c2ccc(-c3nc4ccccc4o3)cc2)C1	cell-free assay	–	competition with immobilised ligand	1 µM	remaining binding	98%
Cc1ccc(C(=O)NCc2ccsc2)cc1C#Cc1cn(C(C)C)c2ncnc(N)c12	enzyme activity	inhibitor	–	1 µM	activity vs control	93%
COc1cc(Cl)c(C(=O)N[C@@H](CN[C@H]2CC[C@@H](N)CC2)Cc2ccc(C#N)cc2)cc1-c1ccc(CN[C@H](C)c2ccc(C)cc2)o1	enzyme activity	inhibitor	–	1 µM	remaining activity	94%
Cc1ccc(C(=O)Nc2ccc(CN3CCN(C)CC3)c(C(F)(F)F)c2)cc1C#Cc1cnc2cccnn12	enzyme activity	–	–	23.5 nM	remaining activity	86%
Nc1ncnc2occ(-c3ccc(NC(=O)Nc4cc(C(F)(F)F)ccc4F)cc3)c12	cell-free assay	–	–	20 µM	remaining signal	45%
CCN1CCC2(CC1)NC(=O)c1c(c3ccc(Cl)c(Cl)c3n1C)C2C#N (racemic)	thermal stability	–	DSF	10 µM	ΔTm	0.1 °C
COc1cccc(CNC(=O)c2nc3scc(COCc4ccc(C(=O)O)cc4)c3c(=O)[nH]2)c1	cell-free assay	–	competition with immobilised ligand	1 µM	remaining binding	92.9%
Cn1c2c(Cl)c(Cl)ccc2c2cc[nH]c(=O)c21	thermal stability	–	DSF	10 µM	ΔTm	2.7 °C
CN1CC(Oc2cnc(C#N)cc2-c2ccn3nc(NC(=O)C4CC4)cc3c2)C1	enzyme activity	inhibitor	–	1 µM	inhibition	7%
Cn1c2c(Cl)c(Cl)ccc2c2cc(N)[nH]c(=O)c21	thermal stability	–	DSF	10 µM	ΔTm	0.6 °C
CC(C)(C)c1nc(-c2cccc(NS(=O)(=O)c3c(F)cccc3F)c2F)c(-c2ccnc(N)n2)s1	enzyme activity	inhibitor	radiometric	1 µM	remaining activity	9%
